IC50 and Activity data for nine compounds are collected here from ChEMBL document CHEMBL1138183, “Design, synthesis, and biological evaluation of isoquinoline-1,3,4-trione derivatives as potent caspase-3 inhibitors” (J Med Chem, 2006).

In one test the target is T1, Caspase-3 (Homo sapiens, UniProt P42574).
T1 sequence (P42574 whole entry): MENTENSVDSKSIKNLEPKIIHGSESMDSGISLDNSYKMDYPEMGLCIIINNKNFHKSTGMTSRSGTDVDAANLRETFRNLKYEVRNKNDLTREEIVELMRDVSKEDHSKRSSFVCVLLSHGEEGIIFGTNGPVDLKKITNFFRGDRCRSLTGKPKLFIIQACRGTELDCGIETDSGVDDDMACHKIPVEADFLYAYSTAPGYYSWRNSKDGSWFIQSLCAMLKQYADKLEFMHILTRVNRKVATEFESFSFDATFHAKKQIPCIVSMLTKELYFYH
Kind of test: Inhibition of caspase3.

The next test has as its target T2, Papain (Carica papaya, UniProt P00784).
T2 sequence (P00784 whole entry): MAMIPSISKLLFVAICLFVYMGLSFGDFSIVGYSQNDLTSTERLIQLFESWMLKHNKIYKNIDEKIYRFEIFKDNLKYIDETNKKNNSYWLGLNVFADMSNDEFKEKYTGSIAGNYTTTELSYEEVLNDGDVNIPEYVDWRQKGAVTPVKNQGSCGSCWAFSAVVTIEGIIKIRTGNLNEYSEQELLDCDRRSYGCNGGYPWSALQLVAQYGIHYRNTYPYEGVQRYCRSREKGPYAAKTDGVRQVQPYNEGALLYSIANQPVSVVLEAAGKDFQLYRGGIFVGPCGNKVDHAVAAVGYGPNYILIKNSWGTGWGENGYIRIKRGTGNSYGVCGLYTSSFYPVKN
Put plainly: Inhibition of papain. Summed up:
(§1)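 Enzymes (caspases 2, 6 and 7; proteasome, trypsin, thrombin, papain, calpain-I) preincubated with inhibitor 30 min in their own buffer at optimal pH. Substrates at 10–100 µM, assayed at 35 °C. pNA release followed at 405 nm for 1–3 min; initial hydrolysis rate taken.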

The next test has as its target T3, Caspase-6 (Homo sapiens, UniProt P55212).
T3 sequence (P55212 whole entry): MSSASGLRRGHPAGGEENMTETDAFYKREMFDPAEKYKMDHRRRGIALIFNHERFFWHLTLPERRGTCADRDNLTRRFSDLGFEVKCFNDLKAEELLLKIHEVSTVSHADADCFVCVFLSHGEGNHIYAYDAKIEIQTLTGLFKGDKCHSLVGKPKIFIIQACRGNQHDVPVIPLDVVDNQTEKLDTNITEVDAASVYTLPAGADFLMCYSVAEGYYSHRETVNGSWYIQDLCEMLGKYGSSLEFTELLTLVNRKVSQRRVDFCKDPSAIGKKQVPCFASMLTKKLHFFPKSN
Kind of test: Inhibition of caspase6. The procedure, abridged: as §1

In the next test the target is Prothrombin (Homo sapiens, UniProt P00734). Kind of test: Inhibition of thrombin. Summed up:
as §1

For a further test, the target named is T4, Caspase-2 (Homo sapiens, UniProt P42575).
T4 sequence (P42575 whole entry): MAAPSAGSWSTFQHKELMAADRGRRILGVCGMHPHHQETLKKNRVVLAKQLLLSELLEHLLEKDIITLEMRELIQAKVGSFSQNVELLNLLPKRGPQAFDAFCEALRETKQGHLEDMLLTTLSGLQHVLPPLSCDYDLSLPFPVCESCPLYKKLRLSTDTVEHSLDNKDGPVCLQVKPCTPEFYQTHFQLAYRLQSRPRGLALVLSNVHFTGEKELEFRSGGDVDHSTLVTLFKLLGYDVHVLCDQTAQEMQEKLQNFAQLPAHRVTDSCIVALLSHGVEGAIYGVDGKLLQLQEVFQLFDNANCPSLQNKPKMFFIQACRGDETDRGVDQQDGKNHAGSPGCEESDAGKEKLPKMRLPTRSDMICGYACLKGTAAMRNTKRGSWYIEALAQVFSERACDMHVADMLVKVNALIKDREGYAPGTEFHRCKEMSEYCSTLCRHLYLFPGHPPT
Kind of test: Inhibition of caspase2. The procedure, abridged:
as §1

For another test, the target named is T5, Caspase-7 (Homo sapiens, UniProt P55210).
T5 sequence (P55210 whole entry): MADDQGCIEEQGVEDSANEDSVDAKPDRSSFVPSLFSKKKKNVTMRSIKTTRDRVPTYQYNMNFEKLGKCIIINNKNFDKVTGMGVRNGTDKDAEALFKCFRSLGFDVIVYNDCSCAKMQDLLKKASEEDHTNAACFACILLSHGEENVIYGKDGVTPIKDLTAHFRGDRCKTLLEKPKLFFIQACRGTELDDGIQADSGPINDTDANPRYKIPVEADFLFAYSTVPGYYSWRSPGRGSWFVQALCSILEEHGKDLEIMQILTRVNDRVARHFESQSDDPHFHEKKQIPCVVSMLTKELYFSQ
Kind of test: Inhibition of caspase7. The procedure, abridged:
as §1

The target of the next test is Calpain 1 (Homo sapiens, UniProt P07384). Kind of test: Inhibition of calpain1. It is filed as protein-complex assay. Summed up:
as §1

The target of another test is Trypsin (Homo sapiens, UniProt P07477+P07478+P35030). Put plainly: Inhibition of trypsin. It is filed as protein assay. Summed up:
as §1

A further test deals with Rattus norvegicus. Put plainly: Decrease in infarct volume of ischemic damage in transient MCA occlusion model of Sprague-Dawley rat at 1 mg/kg, sc. It is filed as functional. More on the design: scale not given: the % may be the effect or the level left. Summed up:
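Male Sprague-Dawley rats (200–240 g); transient MCA occlusion for 1.5 h. Drug in DMSO given sc at 0.5 mL/kg, 5 min after occlusion start. Sacrifice at 24 h; 2 mm coronal slices stained with TTC. Infarct volume corrected by indirect method (contralateral minus intact ipsilateral area); n=8 per group, mean ± SE vs saline-treated animals, one-way ANOVA with Dunnett's test.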

In a further test the target is Caspase-8 (Homo sapiens, UniProt Q14790). Kind of test: Inhibition of caspase8.
In the next test the test system is Proteasome. Kind of test: Inhibition of proteasome. It is filed as subcellular. Summed up: as §1
The target of a further test is T6, Caspase-3 (Homo sapiens) (UniProt P42574).
T6 sequence (whole entry): T1 sequence (P42574 whole entry)
Kind of test: Inhibition of caspase3 activity in camptothecin-induced apoptotic Jurkat T cells at 2 uM. Type of test: functional, cell-based. Summed up: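 Jurkat cells (1 × 10⁵ cells/mL) preincubated 30 min at 37 °C, given inhibitor for 2 h, then 2 µM camptothecin for 4 h. Lysed by freeze–thaw cycles, spun at 12000g. Lysate assayed with 100 µM Ac-DEVD-AMC in HEPES pH 7.0, sucrose, CHAPS and DTT. AMC fluorescence (ex 360/em 460 nm) read 20 min at room temperature, normalised to Bradford protein.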

Broadly, the IC50 is the concentration needed to halve the response being measured.

Structures are written as SMILES. Calls of active or inactive are those of the source. The rule behind the calls is not given here. Peptide text beside a SMILES is read from it. * marks the point of attachment. Cbz = O=C(OCc1ccccc1)*; CH2F = FC* Some results are limits rather than exact numbers.

Chain of Caspase-8 (Q14790 217-374 limits assumed): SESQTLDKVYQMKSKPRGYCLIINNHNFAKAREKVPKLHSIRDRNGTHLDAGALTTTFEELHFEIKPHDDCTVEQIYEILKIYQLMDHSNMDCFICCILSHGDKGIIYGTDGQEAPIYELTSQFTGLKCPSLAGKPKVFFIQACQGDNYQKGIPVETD
Chain of Caspase-8 (Q14790 385-479 limits assumed): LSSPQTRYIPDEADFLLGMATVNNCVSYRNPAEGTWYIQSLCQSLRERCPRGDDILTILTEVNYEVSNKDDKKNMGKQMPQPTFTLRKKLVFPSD
Chain of Calpain 1 (P04632 whole entry): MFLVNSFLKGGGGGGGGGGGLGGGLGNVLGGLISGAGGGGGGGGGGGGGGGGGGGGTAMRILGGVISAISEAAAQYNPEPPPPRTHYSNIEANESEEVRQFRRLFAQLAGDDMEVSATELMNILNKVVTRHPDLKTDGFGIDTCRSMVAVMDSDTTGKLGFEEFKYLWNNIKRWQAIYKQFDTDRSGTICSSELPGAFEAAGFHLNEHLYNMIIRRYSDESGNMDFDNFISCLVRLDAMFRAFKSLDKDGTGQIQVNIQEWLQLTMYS
Chain of Calpain 1 (P07384 whole entry): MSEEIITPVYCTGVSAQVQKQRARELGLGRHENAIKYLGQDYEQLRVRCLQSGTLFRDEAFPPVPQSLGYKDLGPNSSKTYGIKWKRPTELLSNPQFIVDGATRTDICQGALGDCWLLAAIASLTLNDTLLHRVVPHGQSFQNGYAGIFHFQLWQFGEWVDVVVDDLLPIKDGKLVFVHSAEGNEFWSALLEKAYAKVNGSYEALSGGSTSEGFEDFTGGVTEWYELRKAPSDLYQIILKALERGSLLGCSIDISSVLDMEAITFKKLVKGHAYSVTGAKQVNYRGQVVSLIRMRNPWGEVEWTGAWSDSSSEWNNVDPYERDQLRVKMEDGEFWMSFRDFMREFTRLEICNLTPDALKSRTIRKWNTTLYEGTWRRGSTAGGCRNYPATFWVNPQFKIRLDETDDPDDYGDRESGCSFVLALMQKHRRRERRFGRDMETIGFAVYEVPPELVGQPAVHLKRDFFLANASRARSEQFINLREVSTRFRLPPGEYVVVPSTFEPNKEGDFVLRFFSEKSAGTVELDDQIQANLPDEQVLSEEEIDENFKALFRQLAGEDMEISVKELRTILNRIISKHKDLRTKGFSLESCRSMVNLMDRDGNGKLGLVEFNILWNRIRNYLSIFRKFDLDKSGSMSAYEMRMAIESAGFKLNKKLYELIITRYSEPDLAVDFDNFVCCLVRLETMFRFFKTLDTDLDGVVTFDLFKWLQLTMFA

As for `COc1ccccc1NC(=O)CCC(=O)Nc1ccc2c(c1)C(=O)C(=O)NC2=O`, the IC50 is 113 nM at Caspase-3; over 5000 nM against Papain; 137 nM against Caspase-6; over 5000 nM against Prothrombin; 537 nM on Caspase-2; 218 nM against Caspase-7. Also, the IC50 on Calpain 1 was over 5000 nM; on Trypsin it was over 5000 nM; against Caspase-8, 835 nM; in the test with Proteasome, over 5000 nM. This compound also displayed an Activity in the test on Rattus norvegicus (route subcutaneous) of 77%.

With `O=C(CCCl)Nc1ccc2c(c1)C(=O)C(=O)NC2=O`, the half-maximal inhibitory concentration (IC50) against Caspase-3 was 83 nM; against Papain, over 5000 nM; against Caspase-6, 283 nM; against Prothrombin, over 5000 nM; on Caspase-2, 530 nM; at Caspase-7, 139 nM. Besides, the IC50 against Calpain 1 was over 5000 nM; against Trypsin, over 5000 nM; on Caspase-8, 575 nM; in the test on Proteasome, over 5000 nM.

`CC(=O)N[C@@H](CC(=O)O)C(=O)N[C@@H](CCC(=O)O)C(=O)N[C@H](C(=O)N[C@H](C=O)CC(=O)O)C(C)C` displayed an Activity at Caspase-3 (Homo sapiens) of 3.4 RFU/µg/min.

Consider `O=C(O)CCC(=O)Nc1ccc2c(c1)C(=O)C(=O)NC2=O`, for which the 50% inhibitory concentration (IC50) at Caspase-3 is 68 nM; on Papain it was over 5000 nM; at Caspase-6 it was 201 nM; on Prothrombin it was over 5000 nM; against Caspase-2, 859 nM; against Caspase-7, 136 nM. In addition, the IC50 is over 5000 nM on Calpain 1, over 5000 nM at Trypsin, 1120 nM against Caspase-8 and over 5000 nM with Proteasome.

Consider `CC(=O)OC(C(=O)Nc1cccc2c1C(=O)C(=O)NC2=O)c1ccccc1` (configuration not stated), for which the IC50 against Caspase-3 was 40 nM; on Papain, over 5000 nM; at Caspase-6, 216 nM; against Prothrombin, over 5000 nM; against Caspase-2 it was 233 nM; on Caspase-7, 63 nM. In addition, the IC50 was over 5000 nM at Calpain 1, over 5000 nM at Trypsin, 425 nM on Caspase-8 and over 5000 nM with Proteasome.

Take `O=C1NC(=O)c2cc(NC(=O)c3ccc([N+](=O)[O-])cc3)ccc2C1=O`: the IC50 is 1380 nM against Caspase-3; over 5000 nM at Papain; 2850 nM against Caspase-6; over 5000 nM at Prothrombin; 5670 nM on Caspase-2; 2710 nM against Caspase-7. For the same compound, the IC50 against Calpain 1 was over 5000 nM; at Trypsin it was over 5000 nM; on Caspase-8, 24700 nM; with Proteasome it was over 5000 nM.

At Caspase-3 (Homo sapiens), `CC(C)[C@H](NC(=O)OCc1ccccc1)C(=O)N[C@@H](C)C(=O)N[C@@H](CC(=O)O)C(=O)CF` (Cbz-Val-Ala-Asp-CH2F) displayed an Activity of 3.6 RFU/µg/min.

In the case of `O=C1NC(=O)c2ccccc2C1=O`, the IC50 at Papain is over 5000 nM; at Caspase-6 it was 474 nM; on Prothrombin it was over 5000 nM; against Caspase-2, 1530 nM; on Caspase-7, 386 nM; at Calpain 1 it was over 5000 nM. The IC50 at Trypsin and with Proteasome was over 5000 nM throughout. Further, the result with Rattus norvegicus was inactive.

As for `O=C(CCC(=O)N1CCCCC1)Nc1ccc2c(c1)C(=O)C(=O)NC2=O`, the IC50 against Caspase-3 was 25 nM; on Papain, over 5000 nM; against Caspase-6 it was 124 nM; against Prothrombin it was over 5000 nM; at Caspase-2, 231 nM; against Caspase-7 it was 64 nM. Also, the IC50 against Calpain 1 is over 5000 nM; against Trypsin it was over 5000 nM; against Caspase-8, 288 nM; with Proteasome, over 5000 nM.
